Active and inactive are the calls of the source. The rule behind the calls is not given here.
What was measured:
[1] = target: T1, DNA (cytosine-5)-methyltransferase 3A (Homo sapiens, UniProt Q9Y6K1); assay: (§1) Inhibition of N-terminal His6-tagged DNMT3A (623 to 908 residues) (unknown origin) expressed in Escherichia coli BL21 (DE3) coexpressing DNMT3L (160 to 386 C-terminal residues) (unknown origin) assessed as reduction in oligonucleosome methylation at 100 uM preincubated for 15 mins followed by addition of [3H]-SAM measured after 4 hrs by liquid scintillation counting method
Method in brief: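 DNMT3A/3L complex activity measured by radioactive methylation assay. Single-point screen at 100µM per compound, with sinefungin (a SAM competitor) run as the reference inhibitor.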

MV4-11 = assay: Growth inhibition of human MV4-11 cells at 12.5 to 200 uM measured after 48 hrs by AlamarBlue assay; format: functional, cell-based
Method in brief: (§2)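 AML cells were exposed to 12.5, 25, 50, 100 and 200µM for 48 hours before viability read-out: Kasumi-1, MV4-11 and THP-1.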

Kasumi 1 = assay: Growth inhibition of human Kasumi-1 cells at 12.5 to 200 uM measured after 48 hrs by AlamarBlue assay; format: functional, cell-based; method in brief: as §2
KG-1 = assay: Growth inhibition of human KG1 cells at 12.5 to 200 uM measured after 72 hrs by AlamarBlue assay; format: functional, cell-based
Method in brief: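 KG-1 AML cells were treated at 12.5, 25, 50, 100 and 200µM, with viability read after 72 hours of exposure.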

[2] = target: T1, DNA (cytosine-5)-methyltransferase 3A; assay: as §1, with “methylation” for “methylation at 100 uM”
Method in brief: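 IC50 determined from a dose-response in the same radioactive methylation assay on DNMT3A/3L. Sinefungin served as the SAM-competitive reference inhibitor.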

HeLa = assay: Growth inhibition of human HeLa cells at 12.5 to 200 uM measured after 4 days by AlamarBlue assay; format: functional, cell-based
THP-1 = assay: Growth inhibition of human THP1 cells at 12.5 to 200 uM measured after 48 hrs by AlamarBlue assay; format: functional, cell-based; method in brief: as §2

T1 sequence (Q9Y6K1 whole entry, looked up, the tested form may be a part): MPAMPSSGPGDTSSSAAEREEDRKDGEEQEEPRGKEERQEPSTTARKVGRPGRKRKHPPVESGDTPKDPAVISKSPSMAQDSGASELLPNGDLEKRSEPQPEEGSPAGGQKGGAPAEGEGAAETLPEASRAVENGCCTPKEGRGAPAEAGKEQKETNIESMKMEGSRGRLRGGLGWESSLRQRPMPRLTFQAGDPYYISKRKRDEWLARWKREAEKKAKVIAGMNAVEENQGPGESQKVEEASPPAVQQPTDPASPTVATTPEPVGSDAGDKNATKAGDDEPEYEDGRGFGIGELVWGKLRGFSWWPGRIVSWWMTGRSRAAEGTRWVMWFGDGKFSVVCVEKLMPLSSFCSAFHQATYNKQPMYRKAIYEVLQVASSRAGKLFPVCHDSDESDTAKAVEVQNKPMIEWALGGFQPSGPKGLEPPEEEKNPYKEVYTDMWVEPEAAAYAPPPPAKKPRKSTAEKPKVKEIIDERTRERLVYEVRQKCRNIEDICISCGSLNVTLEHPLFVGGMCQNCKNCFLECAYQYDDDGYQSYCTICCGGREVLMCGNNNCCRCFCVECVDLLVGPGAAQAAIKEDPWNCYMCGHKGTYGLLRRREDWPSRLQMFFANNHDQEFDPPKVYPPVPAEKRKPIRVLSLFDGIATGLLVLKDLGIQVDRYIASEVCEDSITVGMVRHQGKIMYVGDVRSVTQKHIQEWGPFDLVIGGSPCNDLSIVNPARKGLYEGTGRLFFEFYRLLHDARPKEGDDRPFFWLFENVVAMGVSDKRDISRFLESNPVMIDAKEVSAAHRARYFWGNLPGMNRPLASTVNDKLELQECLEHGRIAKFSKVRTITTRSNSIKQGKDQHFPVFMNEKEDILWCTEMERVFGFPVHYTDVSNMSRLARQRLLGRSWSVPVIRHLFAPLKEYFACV

| SMILES | inhibition [1] | further results |
| --- | --- | --- |
| Cc1ccc(O)c(NC(=O)c2ccc3c(c2)C(=O)N(Cc2cccnc2)C3=O)c1 | 6% |  |
| O=C(Nc1ccccc1Cl)c1ccc2c(c1)C(=O)N(Cc1ccco1)C2=O | 13% |  |
| Cc1cc(O)ccc1NC(=O)c1ccc2c(c1)C(=O)N(Cc1cccnc1)C2=O | 11% |  |
| COc1ccccc1N1C(=O)c2ccc(C(=O)Nc3ccccc3O)cc2C1=O | 1% |  |
| O=C(Nc1ccc(Br)cc1C(=O)O)c1ccc2c(c1)C(=O)N(c1cc(Cl)ccc1C(=O)O)C2=O | 67% | growth inhibition (GI) (MV4-11): Active; growth inhibition (GI) (Kasumi 1): Active; growth inhibition (GI) (KG-1): Active; IC50 [2]: 41 µM; growth inhibition (GI) (HeLa): Active; growth inhibition (GI) (THP-1): Active |
| O=C(O)c1ccc(NC(=O)c2ccc3c(c2)C(=O)N(Cc2ccco2)C3=O)cc1 | 92% | IC50 [2]: 64 µM |
| CCOc1ccccc1N1C(=O)c2ccc(C(=O)Nc3ccc(Br)cc3C(=O)O)cc2C1=O | 56% |  |
| CC(C)(C)N1C(=O)c2ccc(C(=O)Nc3ccc(C(=O)O)cc3)cc2C1=O | 11% |  |
| COc1ccc(N2C(=O)c3ccc(C(=O)Nc4ccccc4OC)cc3C2=O)cc1 | 4% |  |
| COCCN1C(=O)c2ccc(C(=O)Nc3ccc(Br)cc3C(=O)O)cc2C1=O | -8% |  |
| CCOc1ccc(NC(=O)c2ccc3c(c2)C(=O)N(c2ccccc2)C3=O)cc1 | 19% |  |
| CC(c1ccccc1)N1C(=O)c2ccc(C(=O)Nc3ccc(Br)cc3C(=O)O)cc2C1=O (configuration not stated) | Active | growth inhibition (GI) (MV4-11): Active; growth inhibition (GI) (Kasumi 1): Active; growth inhibition (GI) (KG-1): Active; IC50 [2]: 46.5 µM; growth inhibition (GI) (HeLa): Active; growth inhibition (GI) (THP-1): Active |
| COc1ccccc1NC(=O)c1ccc2c(c1)C(=O)N(Cc1ccco1)C2=O | 3% |  |
| Cc1cc(Br)ccc1NC(=O)c1ccc2c(c1)C(=O)N(CC(C)C)C2=O | 8% |  |
